This note sets out measurements from ChEMBL document CHEMBL1817636, “Use of structure-based design to discover a potent, selective, in vivo active phosphodiesterase 10A inhibitor lead series for the treatment of schizophrenia” (J Med Chem, 2011).

Series [1] in a line: Selectivity ratio of IC50 for PDE3A to IC50 for rat PDE10A.
The target in series [2] is T1, cAMP and cAMP-inhibited cGMP 3',5'-cyclic phosphodiesterase 10A (Rattus norvegicus, UniProt Q9QYJ6).
T1 sequence (Q9QYJ6 whole entry): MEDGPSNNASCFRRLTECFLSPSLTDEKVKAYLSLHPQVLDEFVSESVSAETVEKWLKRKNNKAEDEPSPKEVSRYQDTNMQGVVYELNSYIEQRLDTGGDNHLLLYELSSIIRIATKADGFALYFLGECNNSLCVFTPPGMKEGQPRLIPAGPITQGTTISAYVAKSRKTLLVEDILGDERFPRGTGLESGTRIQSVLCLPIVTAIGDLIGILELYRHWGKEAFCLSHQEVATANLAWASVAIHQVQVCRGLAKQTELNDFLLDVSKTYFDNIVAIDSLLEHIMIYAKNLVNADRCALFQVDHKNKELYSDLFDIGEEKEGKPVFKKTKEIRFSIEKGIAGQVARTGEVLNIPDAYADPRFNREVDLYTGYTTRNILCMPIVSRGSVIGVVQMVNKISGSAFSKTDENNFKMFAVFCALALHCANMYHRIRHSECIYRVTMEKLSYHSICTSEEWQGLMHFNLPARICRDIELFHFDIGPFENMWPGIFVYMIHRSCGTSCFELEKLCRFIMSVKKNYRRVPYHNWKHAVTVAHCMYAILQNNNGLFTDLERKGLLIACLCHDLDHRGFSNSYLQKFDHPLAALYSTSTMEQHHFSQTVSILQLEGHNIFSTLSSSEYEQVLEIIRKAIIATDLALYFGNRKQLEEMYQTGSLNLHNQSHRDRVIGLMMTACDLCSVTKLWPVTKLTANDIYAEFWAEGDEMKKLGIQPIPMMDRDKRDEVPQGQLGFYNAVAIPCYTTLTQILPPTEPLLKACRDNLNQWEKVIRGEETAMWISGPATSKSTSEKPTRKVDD
Description: Inhibition of recombinant rat PDE10A expressed in Sf9 cells using [3H]cAMP after 30 mins by scintillation proximity assay. Summed up:
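Full-length rat PDE10A clone expressed in Sf9 cells; enzyme extracted in Tris/benzamidine/EDTA/sucrose/PMSF lysis buffer, pH 7.5. 30 min at room temperature, stopped with SPA beads, counted after 10–12 h.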
(Scintillation proximity formats need no separation of bound from free tracer.)

For series [3], the system named is Mus musculus. Description: Antipsychotic activity in sc dosed PDE10A-knock out DBA1LAC/J mouse assessed as inhibition of conditioned avoidance response administered 30 mins prior testing. Type of series: functional.
Series [4] in a line: Intrinsic clearance in human liver microsomes. Type of series: ADME, Microsome.
Series [5] deals with Mus musculus. The series can be described thus: Antipsychotic activity in sc dosed PDE10A-positive DBA1LAC/J mouse assessed as inhibition of conditioned avoidance response administered 30 mins prior testing. Type of series: functional.
Series [6] deals with human MDR. Description: Apparent permeability across apical to basolateral side in dog MDCK cells expressing human MDR. Type of series: ADME, cell-based, Canis lupus familiaris. Conditions: MDCK-MDR1.
Series [7] concerns Mus musculus. The series can be described thus: Antipsychotic activity in CD1 mouse assessed as increase in brain cGMP levels at 5.6 mg/kg, sc measured after 60 mins post dosing relative to control. Conditions: route subcutaneous. Type of series: functional.
Series [8] deals with Mus musculus. The series can be described thus: Antipsychotic activity in CD1 mouse assessed as increase in brain cGMP levels at 32 mg/kg, sc measured after 60 mins post dosing relative to control. The settings on record: route subcutaneous. Type of series: functional.
The test system of series [9] is Mus musculus. Description: Antipsychotic activity in CD1 mouse assessed as increase in striatal cGMP levels at 5.6 mg/kg, sc measured after 60 mins. Type of series: functional, organism-based. On the set-up: dose 5.6 mg/kg.
Series [10] in a line: Intrinsic clearance in rat liver microsomes. Type of series: ADME, Microsome.
The target in series [11] is T2, cGMP-inhibited 3',5'-cyclic phosphodiesterase 3A (Homo sapiens, UniProt Q14432). The series can be described thus: Inhibition of PDE3A at 1 uM.
T2 sequence (Q14432 whole entry): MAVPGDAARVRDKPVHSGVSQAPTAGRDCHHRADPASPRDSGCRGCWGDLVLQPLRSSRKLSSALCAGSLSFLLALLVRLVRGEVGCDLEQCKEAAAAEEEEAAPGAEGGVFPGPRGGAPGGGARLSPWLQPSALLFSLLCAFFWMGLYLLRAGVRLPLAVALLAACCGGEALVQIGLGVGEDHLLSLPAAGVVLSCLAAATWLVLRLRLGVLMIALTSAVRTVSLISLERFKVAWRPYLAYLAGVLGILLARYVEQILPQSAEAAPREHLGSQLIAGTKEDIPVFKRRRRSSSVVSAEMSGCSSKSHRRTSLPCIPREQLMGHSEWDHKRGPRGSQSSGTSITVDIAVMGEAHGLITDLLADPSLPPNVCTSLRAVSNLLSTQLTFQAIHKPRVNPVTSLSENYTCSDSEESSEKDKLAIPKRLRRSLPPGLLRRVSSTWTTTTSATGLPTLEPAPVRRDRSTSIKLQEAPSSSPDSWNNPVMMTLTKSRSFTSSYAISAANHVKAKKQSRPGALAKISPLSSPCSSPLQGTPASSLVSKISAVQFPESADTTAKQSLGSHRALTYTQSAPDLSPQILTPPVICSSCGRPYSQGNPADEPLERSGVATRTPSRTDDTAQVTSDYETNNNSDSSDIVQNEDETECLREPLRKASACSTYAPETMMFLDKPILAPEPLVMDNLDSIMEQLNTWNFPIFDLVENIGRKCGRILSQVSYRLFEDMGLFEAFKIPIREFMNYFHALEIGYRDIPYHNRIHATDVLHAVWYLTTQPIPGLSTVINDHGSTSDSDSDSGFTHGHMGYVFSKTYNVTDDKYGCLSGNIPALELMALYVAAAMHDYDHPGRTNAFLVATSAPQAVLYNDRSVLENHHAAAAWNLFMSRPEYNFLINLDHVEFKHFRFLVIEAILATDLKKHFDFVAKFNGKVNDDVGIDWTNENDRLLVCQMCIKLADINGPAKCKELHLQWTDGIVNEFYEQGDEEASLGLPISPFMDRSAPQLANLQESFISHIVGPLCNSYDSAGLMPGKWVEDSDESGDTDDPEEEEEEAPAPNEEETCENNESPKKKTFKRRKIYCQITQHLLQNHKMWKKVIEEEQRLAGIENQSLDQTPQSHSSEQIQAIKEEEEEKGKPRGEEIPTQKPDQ
Series [12] deals with Mus musculus. The series can be described thus: Antipsychotic activity in CD1 mouse assessed as increase in brain cGMP levels at 32 mg/kg, sc measured after 15 mins post dosing relative to control. Type of series: functional. Conditions: route subcutaneous.
For series [13], the system named is Mus musculus. The series can be described thus: Antipsychotic activity in CD1 mouse assessed as increase in brain cGMP levels at 32 mg/kg, sc measured after 30 mins post dosing relative to control. Type of series: functional. The settings on record: route subcutaneous.
The target of series [14] is T2, cGMP-inhibited 3',5'-cyclic phosphodiesterase 3A. The series can be described thus: Inhibition of PDE3A.
Series [15] is described as follows: Selectivity ratio IC50 for PDE5A to IC50 for rat PDE10A.
Series [16] is described as follows: Selectivity ratio IC50 for PDE11A to IC50 for rat PDE10A.
The nature of series [17]: Selectivity ratio IC50 for PDE9A to IC50 for rat PDE10A.
The nature of series [18]: Selectivity ratio IC50 for PDE2A to IC50 for rat PDE10A.
Series [19] in a line: Selectivity ratio IC50 for PDE6A to IC50 for rat PDE10A.
Series [20] can be described thus: Selectivity ratio IC50 for PDE8A to IC50 for rat PDE10A.
Series [21] is described as follows: Selectivity ratio IC50 for PDE4D to IC50 for rat PDE10A.
A short description of series [22]: Selectivity ratio IC50 for PDE1A to IC50 for rat PDE10A.
Series [23] is described as follows: Selectivity ratio IC50 for PDE7A to IC50 for rat PDE10A.
The subject of series [24] is human MDR. The series can be described thus: Efflux ratio of permeability from basolateral to apical side over apical to basolateral side in dog MDCK cells expressing human MDR. Type of series: ADME, cell-based, Canis lupus familiaris. The settings on record: MDCK-MDR1.

The source made the active and inactive calls. The rule behind the calls is not given here.

For the compound `COc1cc2ncnc(N3CCCC(c4ccccc4)C3)c2cc1OC` (stereo not drawn) [listing 1 of 2 here], the Ratio IC50 in [1] was < 0.1.
A word on the IC50: it is the concentration that inhibits the measured activity by half. For the compound `COc1cc2ncnc(N3CCCC(c4ccccc4)C3)c2cc1OCCc1cccnc1` (stereo not drawn), in series [2], the IC50 was found to be 2340 nM.
For orientation: ED50 means the dose that gives a 50% effect, or the effect in half of the subjects. A word on the CLint scaled: it is the rate of metabolic loss divided by the concentration. Low values mean slow turnover, high ones rapid turnover. Broadly, the Papp A→B is how fast a substance crosses the layer from the apical side. As for `COc1cc2ncnc(-c3cccnc3)c2cc1OCCc1ccc2ccccc2n1`, the ED50 with Mus musculus [3] is > 5.8 mg/kg; in the series on Mus musculus [5], 3.18 mg/kg. Also, the CLint scaled in [4] is < 8 mL/min/kg. In addition, the apical-to-basolateral permeability (Papp A→B) in the series on human MDR [6] was 0.4 ×10⁻⁶ cm/s. Also, the IC50 in series [2] was 5 nM. Besides, the Activity with Mus musculus [7] was 79%.
Consider `COc1cc2ncnc(N(C)C)c2cc1OCCc1ccc2ccccc2n1`, for which, in [4], the CLint scaled came out at 178 mL/min/kg. The Activity in the series with Mus musculus [8] came out at 268%; in the series with Mus musculus [7] it was 34%. Further, the Papp A→B in the series with human MDR [6] came to 19 ×10⁻⁶ cm/s. Further, the concentration for half-maximal inhibition (IC50) in series [2] was found to be 14 nM.
For orientation: inhibition means the drop in the measured response relative to a control, in per cent. Read a low inhibition as a response near the control. Regarding `COc1cc2cncnc2cc1OCCc1ccc2ccccc2n1`, in the series on Mus musculus [9], the result was inactive. For the same compound, the values for the CLint scaled in [4] and in series [10] were < 7 mL/min/kg and 183 mL/min/kg, respectively. The Papp A→B in the series with human MDR [6] came to 3 ×10⁻⁶ cm/s. The same compound registered an inhibition in [11] of 51%.
As for `COc1cc2ncnc(N3CCCC(c4ccccc4)C3)c2cc1OCCc1ccccc1` (stereo not drawn), the IC50 in [2] was found to be 1660 nM.
As to `COc1cc2ncn(C)c(=O)c2cc1OCCc1ccc2ccccc2n1`, the CLint scaled in [4] is 93 mL/min/kg. Also, the Activity is recorded as 129% with Mus musculus [12] and 79% in the series with Mus musculus [13]. In the series with human MDR [6], the Papp A→B was found to be 18 ×10⁻⁶ cm/s. The 50% inhibitory concentration (IC50) in series [2] worked out at 12 nM.
With `CCCOc1cc2c(N3CCCC(c4ccccc4)C3)ncnc2cc1OC` (stereo not drawn), the results for the half-maximal inhibitory concentration (IC50) in series [14] and in [2] were 98 nM and 1040 nM, respectively. Moreover, the Ratio IC50 in series [1] was < 0.1.
Regarding `COc1cc2ncnc(N3CCCC(c4ccccc4)C3)c2cc1OCCc1ccccn1` (racemic), in series [1], the Ratio IC50 was > 5.
For orientation: efflux ratio means the permeability from basolateral to apical divided by that in the opposite direction, in the common usage. As for `COc1cc2ncnc(N3CCCC(c4ccccc4)C3)c2cc1OCCc1ccc2ccccc2n1` (stereo not drawn), the Ratio IC50 in series [15], in series [16], in series [17], in series [18], in series [19] and in series [20] was > 100 each time. In addition, the Ratio IC50 in series [21], in [22], in series [23] and in [1] was > 100 throughout. The intrinsic clearance (CLint scaled) in [4] is > 19 mL/min/kg. For the same compound, the efflux ratio with human MDR [24] was > 10.
In series [4], `COc1cc2ncnc(N3CCCC(c4ccccc4)C3)c2cc1OC` (stereo not drawn) [listing 2 of 2 here] displayed an intrinsic metabolic clearance (CLint scaled) of 13 mL/min/kg. In addition, the 50% inhibitory concentration (IC50) in series [14] was found to be 8.5 nM. The efflux ratio in the series with human MDR [24] turned out to be 0.7.
`COc1cc2ncnc(N3CCCC(c4ccccc4)C3)c2cc1OC` (racemic): the IC50 in series [2] was 146 nM.
On to `COc1cc2ncnc(N3CCCC(c4ccccc4)C3)c2cc1OCc1ccc2ccccc2n1` (stereo not drawn), for which the half-maximal inhibitory concentration (IC50) in series [2] was > 3200 nM.
Regarding `COc1cc2ncnc(N3CCCC(c4ccccc4)C3)c2cc1OCCc1ccncc1` (stereo not drawn), the IC50 in series [2] was > 3200 nM.
As for `COc1cc2ncnc(N3CCCC(c4ccccc4)C3)c2cc1OCc1ccncc1` (stereo not drawn), in series [2], the IC50 is > 3200 nM.
As for `COc1cc2ncnc(N3CCCC(c4ccccc4)C3)c2cc1OCCCc1nc2ccccc2n1C` (stereo not drawn), in series [2], the half-inhibitory concentration (IC50) was found to be 10 nM. In [11], this compound yielded an inhibition of 11%.
On to `COc1cc2ncnc(N3CCCC(c4ccccc4)C3)c2cc1OCCc1ccccn1` (stereo not drawn), for which the inhibition in series [11] amounted to 32%.
For `COc1cc2ncnc(N3CCCC(c4ccccc4)C3)c2cc1OCc1cccnc1` (stereo not drawn), in series [2], the half-maximal inhibitory concentration (IC50) was > 3200 nM.
Turning to `COc1cc2ncnc(N3CCCC(c4ccccc4)C3)c2cc1OCc1ccccn1` (stereo not drawn), the half-maximal inhibitory concentration (IC50) in [2] was > 3200 nM.
Consider `c1ccc2nc(CCOc3ccc4ccncc4c3)ccc2c1`, for which the IC50 in series [2] stood at 809 nM.
